Measured values gathered from unrelated publications.
Values after ≈ are worked out from the molar mass of the structure shown.

SMILES | organism | assay | system | conditions | measurement | result
C=CCCCCCCCCC(=O)C(F)(F)P(=O)(O)O | Bacillus subtilis | microbial growth | ATCC23857 | – | MIC | 200 µg/mL
CCCSc1ccc2nc(NC(=O)OC)[nH]c2c1 | Cryptococcus neoformans | microbial growth, broth dilution | – | 72 h, clinical isolate | IC50 | 1.25 µM
O=C(O)c1cn(C2CC2)c2cc(N3CCNCC3)c(F)cc2c1=O | Bacillus subtilis | microbial killing | – | – | MBC | 19 µM (≈ 6.3 µg/mL)
CC[C@H](C)C[C@H](C)CCCCCCCCC(=O)N[C@H]1C[C@@H](O)[C@@H](NCCN)NC(=O)[C@@H]2[C@@H](O)CCN2C(=O)[C@H]([C@H](O)CCN)NC(=O)[C@H]([C@H](O)[C@@H](O)c2ccc(O)cc2)NC(=O)[C@@H]2C[C@@H](O)CN2C(=O)[C@H]([C@@H](C)O)NC1=O | Nakaseomyces glabratus | microbial growth, broth dilution | MY1381 | – | MIC50 | 0.125 µg/mL (≈ 0.114 µM)
CCCCCC/C=C\CCCCCCCCCC(=O)CP(=O)(O)O | Bacillus subtilis | microbial growth | ATCC23857 | – | MIC | 25 µg/mL
NC[C@H]1O[C@H](O[C@H]2[C@H](O)[C@@H](O[C@H]3O[C@H](CO)[C@@H](O)[C@H](N)[C@H]3O)[C@H](N)C[C@@H]2N)[C@H](N)C[C@@H]1O | Listeria monocytogenes | microbial growth | ATCC19115 | – | MIC | 4.7 µg/mL
Cc1c(NN=C(C#N)C2=NC(=O)CS2)c(=O)n(-c2ccccc2)n1C | Bacillus subtilis | microbial growth, well diffusion | – | 100000 µg/mL | inhibition zone | 26 mm
CC(C)CCCCCCCCCCCCCCc1cc(O)cc(O)c1 | Bacillus subtilis | microbial growth | – | – | IC50 | 10.2 µM
O=C(CCCCCCCCCCOc1ccccc1)CP(=O)(O)O | Bacillus subtilis | microbial growth | ATCC23857 | – | MIC | > 200 µg/mL
CCCCCOc1ccc(-c2cc(-c3ccc(C(=O)N[C@H]4C[C@@H](O)[C@@H](O)NC(=O)[C@@H]5[C@@H](O)[C@@H](C)CN5C(=O)[C@H]([C@H](O)CC(N)=O)NC(=O)[C@H]([C@H](O)[C@@H](O)c5ccc(O)c(OS(=O)(=O)O)c5)NC(=O)[C@@H]5C[C@@H](O)CN5C(=O)[C@H]([C@@H](C)O)NC4=O)cc3)no2)cc1 | Nakaseomyces glabratus | microbial growth | – | – | MIC50 | 0.06 µg/mL (≈ 0.0472 µM)
O=C(NN=Cc1ccc(O)c(Br)c1)c1cccc(Br)c1 | Cryptococcus neoformans | microbial growth, broth dilution | – | – | MIC | 0.3 µg/mL
CCC[C@H]1CN(c2cccc(OC(F)(F)F)c2)C(=O)CN1Cc1cncn1Cc1ccc(Br)cc1 | Cryptococcus neoformans | microbial growth, broth dilution | – | – | MIC | 3 to 6 µM
CCCCCCCCCCCCCCCc1cc(O)cc(O)c1 | Listeria monocytogenes | microbial growth | ATCC19115 | – | IC50 | > 200 µM
O=C(CCCCc1ccccc1)CP(=O)(O)O | Bacillus subtilis | microbial growth | ATCC23857 | – | MIC | > 200 µg/mL
CC(C)C(C)CCCCCCCCCCCc1cc(O)cc(O)c1 (stereo not shown) | Bacillus subtilis | microbial growth | – | – | IC50 | 11.4 µM
CC1(C)S[C@@H]2[C@H](NC(=O)[C@H](N)c3ccccc3)C(=O)N2[C@H]1C(=O)O | Proteus vulgaris | microbial growth, well diffusion | ATCC13315 | 60000 µg/mL | inhibition zone | 25 mm
